NR1D1 modulator – modulators of Rev-erb alpha DNA binding, primary screen, biochemical, FITC-DNA, fluorescence polarization, uHTS. 370,000 compounds, 0.79% hits. AID 1259318, 2017. Nuclear receptor subfamily 1 group D member 1 (Homo sapiens), P20393. Rev-erbα–FITC-DNA binding, 90 min. activity, % at 10 µM;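 active = activity above about 14%, limit read from the data; passing the limit was not always enough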
MT1-MMP act inh – blockers of MT1-MMP proenzyme processing, primary screen, HT1080 RFP-PRO-GFP cells, GFP/RFP fluorescence; 360,000 compounds, 0.061% hits; Matrix metalloproteinase-14 (Homo sapiens), P50281; GFP/RFP ratio fluorescence, overnight; percent of plate control window, DMSO zero; GFP/RFP ratio change, % at 20 µM;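 active = GFP/RFP ratio change of at least 30% with cell ATP level not reduced by more than half and red fluorescence within 50% of control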
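Material: RFP-PRO-GFP reporter HT1080 cells. Dosing: single-point 20 µM compound, 1% DMSO. Controls: DMSO and RFP-L50D-GFP cell wells. Timing: cells overnight before dosing, compound overnight, 37 °C, 5% CO2. Measure: GFP/RFP fluorescence ratio.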
NR2E3 ag-1 – NR2E3 agonists in two-hybrid cells, primary screen, cell-based, luminescence, CHO-S, Gal4-NCOR/VP16-NR2E3 | Photoreceptor-specific nuclear receptor (Homo sapiens), Q9Y5X4 | luciferase | inhibition of corepressor binding, % at 3.98 µM | 360,000 compounds, 0.35% hits;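 active = inhibition above the mean of all tested compounds plus 3 SD, cut at about 70% in these data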;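 also: higher means lower luciferase signal from less NR2E3 corepressor binding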
Target sequence (Q9Y5X4 whole entry, looked up, the tested form may be a part): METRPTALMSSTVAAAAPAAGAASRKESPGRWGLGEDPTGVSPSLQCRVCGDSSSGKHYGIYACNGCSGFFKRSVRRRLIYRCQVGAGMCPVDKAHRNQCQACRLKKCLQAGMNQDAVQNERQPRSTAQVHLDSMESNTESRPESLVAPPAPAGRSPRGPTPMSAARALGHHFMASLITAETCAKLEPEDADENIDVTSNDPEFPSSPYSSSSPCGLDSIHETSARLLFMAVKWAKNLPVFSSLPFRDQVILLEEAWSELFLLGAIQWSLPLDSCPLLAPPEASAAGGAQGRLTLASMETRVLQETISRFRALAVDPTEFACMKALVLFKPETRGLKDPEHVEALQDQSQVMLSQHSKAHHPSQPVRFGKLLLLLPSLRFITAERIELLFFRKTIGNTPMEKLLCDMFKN
SKN-1 block – suppressors of acrylamide-induced Pgst-4::GFP reporter in worms, primary screen, SKN-1 inhibitor project, whole organism, uHTS, GFP/RFP fluorescence ratio, strain VP596. C. elegans VP596 Pgst-4::GFP/RFP ratio, 24 h. AID 624304, 2012. 360,000 compounds, 0.49% hits. inhibition, % at 21.8 µM;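 active = interference check ratio from 0.5 to 1.5 plus GFP to RFP signal ratio inhibition reaching or exceeding a fixed threshold, cut at about 30% in these data, passing the limit was not always enough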
PG9 binder – binders of HIV-1 gp120 antibody PG9, primary screen, biochemical, TR-FRET; TR-FRET gp120-PG9 antibody binding; inhibition, % at 6.7 µM; 360,000 compounds, 0.43% hits; AID 624416, 2012; in the data active = inhibition above about 8.5%
NR2E3 ag-2 – inhibitors of NR2E3-RetCOR corepressor binding, primary screen, NR2E3 agonist project, biochemical, TR-FRET, GST-NR2E3, biotin-RetCOR | 1536-well | Photoreceptor-specific nuclear receptor (Homo sapiens), Q9Y5X4 | 320,000 compounds, 0.12% hits | inhibition of corepressor binding, % at 4.78 µM;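 active = percent inhibition above the cutoff of mean plus 3 SD of all tested compounds, set per screening campaign, cut at about 20% in these data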
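System: GST-tagged NR2E3 plus biotinylated RetCOR corepressor; Amount: 1.35 nM GST-tagged NR2E3 final; Dosing: single nominal compound dose of 4.8 µM; Schedule: 5 h incubation at 4 °C; Technique: TR-FRET with europium anti-GST and streptavidin-D2, 340 nm excitation; Controls: biotin wells as high control, 0.6% DMSO wells as low control.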
Rev-erbA confirm – modulators of Rev-erb alpha DNA binding, confirmation, biochemical, FITC-DNA, fluorescence polarization, single point; shares compounds with NR1D1 modulator; 90 min; activation, % at 25 µM; 3,000 compounds, 61% hits; AID 1259319, 2017;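 active = activation at or above a set limit, or at least 3 SD above the negative control mean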
RORg DNA counter – modulation of RORgamma DNA binding, dose response, counter-screen for Rev-erb alpha modulator project, biochemical, fluorescence polarization, FITC-DNA. 910 compounds, 8% hits. purified RORgamma protein-FITC-DNA binding. AID 1259320, 2017. shares compounds with NR1D1 modulator. IC50, µM;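 active = Compounds whose fitted half-maximal concentration for disrupting protein-DNA binding is below 10 micromolar; the record names Rev-erb in its text, so the target is in doubt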
Numbers stand for hits; 0 = inactive; - = no result shown. Most compounds without a hit are left out; they make up all but 1.9% or so of the library.

SMILES	NR1D1 modulator	MT1-MMP act inh	NR2E3 ag-1	SKN-1 block	PG9 binder	NR2E3 ag-2	Rev-erbA confirm	others
CCC(=O)Nc1nc2ccc(NC(C)=O)cc2s1	0	0	0	0	0	0	-
COc1ccc(S(=O)(=O)N2CCN(c3cc(-c4ccccc4)nc4ncnn34)CC2)cc1	0	0	0	0	0	0	-
Brc1ccc(Sc2cnc3ccccc3n2)cc1	49.2	0	0	0	0	0	35.2	RORg DNA counter=0
CCOC(=O)c1cc2c(nc1NC(=S)NCc1ccccc1)CCCC2	38	0	0	0	0	0	23
CN(C(=O)COc1cc(=O)n(C)c2ccccc12)c1ccc(Cl)cc1	0	0	0	0	0	0	-
COCCn1c(=NC(=O)c2nc3ccccc3s2)sc2cc(S(C)(=O)=O)ccc21	89	0	0	0	0	0	63	RORg DNA counter=0
O=C(NCc1ccccc1)C(c1ccco1)N1CCN(CCN2CCOCC2)CC1 (stereo unspecified)	0	-	-	-	0	-	-
Cc1ccc2nc(/C(C#N)=C/c3ccc(-c4ccccc4C(=O)O)o3)[nH]c2c1	41	0	0	0	0	0	31	RORg DNA counter=0
CSc1nc2ccc3nc(NC(=O)c4ccccc4)sc3c2s1	37.7	0	0	0	0	0	0
CCN(CC)c1ccc(/C=C/c2cccc[n+]2C)c(OC)c1	53	0	0	0	0	0	56	RORg DNA counter=0
Cc1nc(SCC(=O)NCc2ccco2)c2c3c(sc2n1)CCCC3	0	0	0	0	0	0	-
Cc1cc(C)n(-c2nnc(NC(C)(C)C)nn2)n1	0	0	0	0	0	0	-
CCCN(CC1CC1)C(=S)NC(=O)c1ccccc1C	0	0	0	0	0	-	-
Cc1oc2c(C)c3oc(=O)c4c(c3cc2c1C)CCCC4	30	0	0	0	0	0	0
COc1ccc(Cl)cc1-c1nc(-c2ccncc2)no1	30	0	0	0	0	0	0
COc1ccc(Cn2c(-c3ccccc3C)nc3c(c(=O)c4ccccc4n3C)c2=O)cc1	44.6	0	0	0	0	0	0
CCOc1ccc(NC(=O)NC2CC(=O)N(c3ccc(OC)cc3)C2)cc1 (stereo unspecified)	0	0	0	0	0	0	-
Cc1sc2nc(C(C)(C)C)oc(=O)c2c1C	0	0	0	0	-	0	-
O=C(CSc1nc(C2CC2)nc2sc3c(c12)CCCC3)NCc1ccco1	27	0	0	0	0	0	0
CCOc1ccc(CNC(=O)Cn2c(=O)c3cccn3c3ccccc32)cc1	38.6	0	0	0	0	0	23.5
Cc1ccccc1-c1nc2sc(C)c(C)c2c(=O)o1	18.0	0	0	0	0	0	0
COC(=O)[C@]12CCCCC=C1N(Cc1ccc(OC)cc1)C(=O)[C@@H]2CC(=O)N1CCOCC1	0	-	-	-	-	-	-
